{"data": "Experimental data from different studies", "organism": "Plasmodium falciparum", "read-out": "parasite growth", "note": "Compare with care: the assays were run in different laboratories."}
{"Structure (SMILES)": "N=C(CC(O)c1cc2c(F)cc(F)cc2c2cc(C(F)(F)F)ccc12)Nc1ccc(Br)cc1 (stereo not shown)", "method": "ELISA", "strain": "3D7", "time": "72 h", "notes": "blood stage", "IC50": "6.1 nM"}
{"Structure (SMILES)": "CCOC1=CC(c2ccc[nH]2)=N/C1=C\\c1cc(Cc2ccc(Cl)cc2)c(C)[nH]1", "method": "SYBR Green", "strain": "D6", "time": "72 h", "notes": "blood stage", "IC50": "4.92 nM"}
{"Structure (SMILES)": "N=C(CC(O)c1nc2ccccc2c2ccc(Br)cc12)Nc1ccc(F)cc1 (stereo not shown)", "method": "ELISA", "strain": "3D7", "time": "72 h", "notes": "blood stage", "IC50": "19.5 nM"}
{"Structure (SMILES)": "COC1=CC(c2ccc[nH]2)=N/C1=C\\c1[nH]c(Cc2ccc(OC(F)(F)F)cc2)cc1Cc1ccc(OC(F)(F)F)cc1", "method": "SYBR Green", "strain": "D6", "time": "72 h", "notes": "blood stage", "IC50": "25.2 nM"}
{"Structure (SMILES)": "N=C(CC(O)c1nc2cc(F)ccc2c2ccc(F)cc12)Nc1ccc(F)cc1 (stereo not shown)", "method": "ELISA", "strain": "3D7", "time": "72 h", "notes": "blood stage", "IC50": "407 nM"}
{"Structure (SMILES)": "CCN(CC)CCCC(C)Nc1ccnc2cc(Cl)ccc12 (stereo not shown)", "time": "72 h", "notes": "blood stage", "IC50": "28.2 nM"}
{"Structure (SMILES)": "CC1=C(C)/C(=C/c2cc(Cc3ccc(Cl)cc3)c(C)[nH]2)N=C1c1ccc[nH]1", "method": "SYBR Green", "strain": "D6", "time": "72 h", "notes": "blood stage", "IC50": "602 nM"}
{"Structure (SMILES)": "N=C(CC(O)c1nc2ccccc2c2ccccc12)Nc1ccc(F)cc1 (stereo not shown)", "method": "ELISA", "strain": "DD2", "time": "72 h", "notes": "drug-resistant strain, blood stage", "IC50": "89.2 nM"}
{"Structure (SMILES)": "CC1=C(C)/C(=C/c2cc(-c3ccc(Cl)cc3)c(C)[nH]2)N=C1c1ccc[nH]1", "method": "SYBR Green", "strain": "D6", "time": "72 h", "notes": "blood stage", "IC50": "> 2500 nM"}
{"Structure (SMILES)": "CCN(CC)CCCC(C)Nc1ccnc2cc(Cl)ccc12 (stereo not shown)", "method": "ELISA", "strain": "3D7", "time": "72 h", "notes": "blood stage", "IC50": "3.3 nM"}
{"Structure (SMILES)": "CCN(CC)CCCC(C)Nc1ccnc2cc(Cl)ccc12 (stereo not shown)", "strain": "NF54", "notes": "blood stage", "IC50": "11.7 nM"}
{"Structure (SMILES)": "Cc1[nH]c(/C=C2\\N=C(c3ccc[nH]3)C=C2OCc2ccccc2)cc1Cc1ccc(OC(F)(F)F)cc1", "method": "SYBR Green", "strain": "D6", "time": "72 h", "notes": "blood stage", "IC50": "9.63 nM"}
{"Structure (SMILES)": "CO[C@H]1C[C@H](O[C@@H]2/C(C)=C/C[C@@H]3C[C@@H](C[C@]4(CC[C@H](C)[C@@H](C5CCCCC5)O4)O3)OC(=O)[C@@H]3C=C(C)/C(=N/O)[C@H]4OC/C(=C\\C=C\\[C@@H]2C)[C@]43O)O[C@@H](C)[C@@H]1O", "method": "SYBR Green", "strain": "3D7", "notes": "blood stage", "IC50": "553 nM"}
{"Structure (SMILES)": "CCCCCCCCCCCCCCCCCC(=O)O", "method": "SYBR Green", "strain": "3D7", "time": "48 h", "notes": "blood stage", "IC50": "7.66 µg/mL"}
{"Structure (SMILES)": "CCCCCCCCNC(C)C(O)c1ccc(SC(C)C)cc1 (stereo not shown)", "strain": "NF54", "notes": "blood stage", "IC50": "72.6 nM"}
{"Structure (SMILES)": "Cc1ccc(N(c2ccc(NC(=O)CN(C)c3ccccc3N3CCCC3=O)cc2)C(C)C)cc1", "method": "SYBR Green", "strain": "DD2", "notes": "blood stage", "IC50": "2.74 nM"}
{"Structure (SMILES)": "CO[C@H]1/C=C/O[C@@]2(C)Oc3c(C)c(O)c4c(O)c(c(/C=N/N5CCN(C6CCCC6)CC5)c(O)c4c3C2=O)NC(=O)/C(C)=C\\C=C\\[C@H](C)[C@H](O)[C@@H](C)[C@@H](O)[C@@H](C)[C@H](OC(C)=O)[C@@H]1C", "method": "SYBR Green", "strain": "3D7", "notes": "blood stage", "IC50": "238 nM"}
{"Structure (SMILES)": "N=C(CC(O)c1cc2cccnc2c2cccnc12)Nc1ccc(F)cc1 (stereo not shown)", "method": "ELISA", "strain": "3D7", "time": "72 h", "notes": "blood stage", "IC50": "3200 nM"}
{"Structure (SMILES)": "CO[C@H]1/C=C/O[C@@]2(C)Oc3c(C)c(O)c4c(O)c(c(/C=N/N5CCN(C)CC5)c(O)c4c3C2=O)NC(=O)/C(C)=C\\C=C\\[C@H](C)[C@H](O)[C@@H](C)[C@@H](O)[C@@H](C)[C@H](OC(C)=O)[C@@H]1C", "strain": "NF54", "notes": "blood stage", "IC50": "900 nM"}
{"Structure (SMILES)": "CCC1=C(CC)/C(=C/c2cc(Cc3ccc(OC(F)(F)F)cc3)c(C)[nH]2)N=C1c1ccc[nH]1", "method": "SYBR Green", "strain": "D6", "time": "72 h", "notes": "blood stage", "IC50": "265 nM"}
{"Structure (SMILES)": "N=C(CC(O)c1nc2ccccc2c2ccc(Cl)cc12)Nc1ccc(F)cc1 (stereo not shown)", "method": "ELISA", "strain": "DD2", "time": "72 h", "notes": "drug-resistant strain, blood stage", "IC50": "49.9 nM"}
{"Structure (SMILES)": "COc1ccc2cc1Oc1ccc(cc1)C[C@H]1c3c(cc4c(c3Oc3cc5c(cc3OC)CCN(C)[C@@H]5C2)OCO4)CCN1C", "strain": "NF54", "notes": "blood stage", "IC50": "188 nM"}
